SENP1 inh – human SENP1 catalytic domain inhibitors, primary screen, biochemical, FRET, uHTS; Sentrin-specific protease 1 (Homo sapiens), Q9P0U3; recombinant SENP1 catalytic domain, CyPet-SUMO1-YPet FRET cleavage; inhibition, % at 10 µM; 0.21% of 360,000 active;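 active = inhibition at least 30% at 10 µM, raw YFP signal under a set limit, fluorescence ratio 0.5 to 1.5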
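Assay system: hSENP1 catalytic domain, recombinant. Amount: SENP1 enzyme, 20 pM final. Schedule: 50 min reaction, RT, dark. Technique: FRET, CFP and YFP emission. Control set: no-enzyme wells low, DMSO-plus-enzyme wells high control.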
HSP90 refold inh – HSP90 inhibitors, primary screen, cell lysate, luminescence; Heat shock protein HSP 90 (rabbit reticulocyte lysate; luciferase refolding); Rabbit reticulocyte lysate, luciferase refolding luminescence, 3 h; inhibition, % at 5.6 µM; 0.91% of 290,000 active; AID 1789, 2009;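 active = inhibition above the screen-wide mean plus 3 SD, computed separately per campaign, cut at about 16% in these data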;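 also: inhibitors lower the luminescence because luciferase stays unfolded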
SENP8 block-1 – SENP8 protease inhibitors, primary screen, biochemical, luminescence; Sentrin-specific protease 8 (Homo sapiens), Q96LD8; purified SENP8, Z-RLRGG-aminoluciferin cleavage; inhibition, % at 10 µM; 1.2% of 330,000 active; AID 2540, 2010; in the data active = inhibition above about 50%
SENP6 block – SENP6 protease inhibitors, primary screen, biochemical, luminescence, uHTS; Sentrin-specific protease 6 (Homo sapiens), Q9GZR1; Recombinant SENP6 catalytic domain, aminoluciferin luminescence; inhibition, % at 10 µM; 1.8% of 330,000 active; AID 2599, 2010;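 active = inhibition above about 50% at the single tested dose, limit read from the data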
Target sequence (Q9GZR1 628-1112 limits assumed): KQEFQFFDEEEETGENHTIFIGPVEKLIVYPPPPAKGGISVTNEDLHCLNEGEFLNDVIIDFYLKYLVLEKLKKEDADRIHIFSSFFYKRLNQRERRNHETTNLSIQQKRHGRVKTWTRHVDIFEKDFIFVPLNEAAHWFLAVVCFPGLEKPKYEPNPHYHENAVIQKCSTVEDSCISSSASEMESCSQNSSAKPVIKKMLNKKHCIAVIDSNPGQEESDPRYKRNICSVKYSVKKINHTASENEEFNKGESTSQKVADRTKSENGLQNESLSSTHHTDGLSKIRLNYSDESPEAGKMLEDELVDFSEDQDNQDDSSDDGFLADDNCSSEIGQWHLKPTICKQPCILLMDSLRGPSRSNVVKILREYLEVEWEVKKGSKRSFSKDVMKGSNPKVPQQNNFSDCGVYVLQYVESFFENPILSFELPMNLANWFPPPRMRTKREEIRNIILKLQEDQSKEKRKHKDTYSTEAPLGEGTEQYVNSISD
SENP7 block – SENP7 protease inhibitors, primary screen, biochemical, luminescence, uHTS. Sentrin-specific protease 7 (Homo sapiens), Q9BQF6. recombinant SENP7, Z-RLRGG-aminoluciferin luminescence, 40 min. inhibition, % at 5 µM. 1.5% of 330,000 active. AID 434973, 2010;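 active = inhibition above about 50% at the single test dose, limit read from the data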
SENP8 block-2 – human SENP8 protease inhibitors, primary screen, biochemical, fluorescence, Nedd8 protein substrate, uHTS; inhibition, % at 20 µM; Sentrin-specific protease 8 (Homo sapiens), Q96LD8; 0.64% of 360,000 active; recombinant SENP8; in the data active = inhibition mostly above about 40%, no sharp cut-off; inactive = mostly below about 27%
Numbers stand for hits; - = inactive; . = no result shown. The list is not random: actives were taken first. Their share in the collection is about 2.9%.

SMILES | SENP1 inh | HSP90 refold inh | SENP8 block-1 | SENP6 block | SENP7 block | SENP8 block-2
O=C(O)c1ccccc1NS(=O)(=O)c1ccc(N/N=C/c2cccc(O)c2O)c([N+](=O)[O-])c1 | - | . | . | . | . | 39
N/C(=N\OC(=O)COc1ccc(Cl)cc1Cl)c1ccccn1 | - | - | 87 | 73 | 90 | -
Cc1ccc(Cc2c(-c3cccc(Br)c3)nc3c(C)cc(Br)cn23)cc1 | - | . | . | . | . | -
Cc1ccc(OC(=O)c2cccc([N+](=O)[O-])c2)c(-n2nc3ccccc3n2)c1 | - | - | 87 | 93 | 90 | -
COc1cc(C=NNc2ccc(S(=O)(=O)Nc3ccccc3C(=O)O)cc2[N+](=O)[O-])ccc1O | - | . | - | - | - | 46
Cc1nc2ncccn2c1-c1csc(Nc2ccc(O)cc2)n1 | - | - | - | - | - | -
Cc1ccc2c(C)c(C(=O)Nc3cccnc3)oc2c1C | - | . | . | . | . | -
CCOc1ccc(CCNC(=O)c2ccc3c(=O)[nH]c4c(C(=O)NC(C)C)sc(=S)n4c3c2)cc1 | 48 | - | - | - | - | -
Nc1nn2c(-c3ccccc3)cc(=O)[nH]c2c1N=Nc1ccc(O)cc1 | - | - | - | - | - | 63
Cc1occc1C(=O)Nc1cccc(C(=O)NCc2ccccc2)c1 | - | - | - | - | - | -
CCOc1ccc(C=NNc2ccc(S(=O)(=O)Nc3ccccc3C(=O)O)cc2[N+](=O)[O-])cc1OC | - | . | - | - | - | 52
COc1ccc(NC(=S)N(CCCN2CCCC2)Cc2cccs2)cc1 | - | - | - | - | - | -
CC(=O)c1ccc(NC(=S)Nc2cccc3cnccc23)cc1 | - | - | 92 | 87 | 61 | -
Cc1c(N2C(=O)/C(=C\c3ccc(N(C)C)cc3)N(C)C2=S)c(=O)n(-c2ccccc2)n1C | 69 | - | . | . | . | -
Nc1cc(N)c(OCC(F)(F)F)cc1OCC(F)(F)F | 32 | - | - | - | - | 85
O=C(NCCc1csc(-c2ccccc2)n1)c1c(F)cccc1F | - | 41 | - | - | - | -
CC1=NN(c2ccccc2)C(=O)/C1=C/c1ccc[nH]1 | - | - | - | - | - | 46
COc1ccc(C(=O)Nc2ccc(N3CCCC3)cc2)cc1 | - | - | - | - | - | -
O=C(c1ccc2c(c1)OCO2)c1ccc[nH]1 | - | . | . | . | . | -
COC(CNC(=O)C1CCCN(S(=O)(=O)c2c(C)noc2/C=C/c2cccs2)C1)OC (centres undefined) | - | 17 | - | - | - | -
CCCCn1c(N)c(N(CCOC)C(=O)c2c(CC)noc2C)c(=O)[nH]c1=O | - | . | - | - | - | -
CC1CCC2(CC1)NC(=O)N(CC(=O)N1CCN(c3ccccc3)CC1)C2=O (centres undefined) | - | . | - | - | - | -
CC(=O)c1ccc(NC(=O)CSc2nnc(-c3ccco3)c(-c3ccco3)n2)cc1 | - | - | - | - | - | 45
O=[N+]([O-])c1cc(Cl)cc(/C=N/Nc2nc3ccccc3s2)c1O | - | - | - | 54 | - | -
COC(=O)c1sc(-c2cccs2)cc1N | - | - | - | - | - | -
SMILES | SENP1 inh | HSP90 refold inh | SENP8 block-1 | SENP6 block | SENP7 block | SENP8 block-2
COc1cc(/C=C(\CC(=O)O)c2nc3ccccc3s2)cc(OC)c1O | 57 | - | - | - | - | -
NC(c1csc(Nc2ccc(C(=O)c3ccccc3)cc2)n1)c1ccccc1Cl (centres undefined) | - | . | . | . | . | -
Cc1nnc(SCc2cccc([N+](=O)[O-])c2)s1 | - | - | - | - | - | -
Cc1ccccc1CSc1nnc(-c2ccncc2)n1C | - | - | - | - | - | -
O=C1NC(=O)/C(=C\c2ccccc2OCc2ccccc2)S1 | - | - | - | - | - | -
CN1CCN(Cn2cc(/C=C/C(=O)c3ccccc3)c3ccccc32)CC1 | - | - | - | 59 | - | -
Cc1nc2c(nc1C)C(=O)c1ccccc1C2=O | - | . | . | . | . | 65
N=C1/C(=C\c2ccc(-c3cccc(C(=O)O)c3)o2)C(=O)N=C2SC=C(c3ccccc3)N12 | - | - | - | 79 | - | -
O=C(COC(=O)c1ccc[nH]c1=O)NC1CCCc2ccccc21 (centres undefined) | - | - | - | - | - | -
CC(=O)Nc1ccccc1C(=O)C(=O)Nc1ccc(C)c(C)c1 | - | - | - | - | - | -
COc1ccc(-c2cn3cccc(C)c3n2)cc1F | - | - | - | - | 60 | -
Oc1ccc(/C=N/N(Cc2ccccc2)c2ccccc2)c(O)c1O | - | - | . | . | . | 56
O=C(O)C1Nc2c(O)cc(Cl)c([N+](=O)[O-])c2C2C=CCC12 (centres undefined) | - | - | - | - | - | 46
N/C(=N\OC(=O)c1ccc(Cl)cc1Cl)c1cccnc1 | - | - | 61 | - | 72 | -
Cc1ccc(N=Cc2sc(O)c3ccccc23)c(C)c1 | - | - | - | - | - | -
O=c1cc(-c2ccc(O)cc2)oc2c(O)c(O)c(O)c(O)c12 | - | - | - | - | - | 71
COC(=O)Nc1ccc2c(c1)N(C(=O)CCN(C)C)c1ccccc1CC2 | - | - | - | - | - | -
Cc1[nH]n(-c2ccc([N+](=O)[O-])cc2)c(=O)c1C=NCCN1CCN(C(=O)c2ccc(F)cc2)CC1 | - | - | 67 | 91 | 90 | -
COc1cccc(-c2nc(N3CCCCC3C)c3ccccc3n2)c1O (centres undefined) | - | - | - | - | - | 47
CCCCC(=O)NC(c1ccc(N(C)C)cc1)c1ccc2cccnc2c1O (centres undefined) | - | 19 | - | - | - | -
Cc1ccc2oc(=O)c(/C=C(\O)C(C)(C)C)nc2c1 | - | - | - | - | - | -
Cc1ccc2[nH]c(O)c(N=Nc3nc4ccccc4s3)c2c1 | 35 | - | - | - | - | -
CCN(CC)CCCNC(=O)c1ccc2c3n(nc2c1)-c1ccc(Cl)cc1CO3 | - | . | - | - | - | -
COc1ccc(Cl)cc1NS(=O)(=O)c1c(C)[nH]c(=O)[nH]c1=O | - | - | - | - | - | -
COc1ccc(NC(=O)c2ccc3c(c2)NC(=O)CS3)cc1S(=O)(=O)Nc1ccc(Br)cc1 | - | - | - | - | - | -

Source: PubChem BioAssay (several laboratories)
